ChEMBL document CHEMBL1212860, “Further optimization of novel pyrrole 3-carboxamides for targeting serotonin 5-HT(2A), 5-HT(2C), and the serotonin transporter as a potential antidepressant” (Bioorg Med Chem, 2010)

How the values were obtained:
[1] = target: Voltage-gated inwardly rectifying potassium channel KCNH2 (Homo sapiens, UniProt Q12809); experiment: Inhibition of human recombinant ERG channel expressed in HEK293 cells
[2] = target: T1, 5-hydroxytryptamine receptor 2C (Homo sapiens, UniProt P28335); experiment: Displacement of [3H]mesulergine from human recombinant 5HT2C expressed in CHOK1 cells; format: cell-based, CHO-K1
T1 sequence (P28335 whole entry): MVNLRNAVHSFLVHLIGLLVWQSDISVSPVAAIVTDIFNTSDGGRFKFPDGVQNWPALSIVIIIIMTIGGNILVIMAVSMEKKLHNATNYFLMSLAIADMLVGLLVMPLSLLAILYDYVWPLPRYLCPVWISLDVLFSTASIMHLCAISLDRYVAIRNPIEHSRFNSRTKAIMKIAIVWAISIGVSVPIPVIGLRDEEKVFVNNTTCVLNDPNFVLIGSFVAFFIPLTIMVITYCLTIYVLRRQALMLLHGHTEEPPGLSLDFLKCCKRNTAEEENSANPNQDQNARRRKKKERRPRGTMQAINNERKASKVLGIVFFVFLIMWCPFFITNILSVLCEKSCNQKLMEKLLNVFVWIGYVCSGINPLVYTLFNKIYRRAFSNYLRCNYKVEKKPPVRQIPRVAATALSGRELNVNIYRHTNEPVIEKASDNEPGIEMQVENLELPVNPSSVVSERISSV
Outline: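 Frozen CHO-K1 membranes with human recombinant 5-HT2C were incubated with 1.3 nM [3H]mesulergine in 50 mM Tris-HCl pH 7.4 with 0.1% ascorbic acid and 4 mM CaCl2 for 60 min at 27 °C. Nonspecific binding was set with 100 mianserin. Stopped by rapid filtration on glass fibre presoaked in 0.5% PEI.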

[3] = target: 5-hydroxytryptamine receptor 2A (Homo sapiens, UniProt P28223); experiment: Displacement of [3H]ketanserin from human recombinant 5HT2A expressed in CHOK1 cells; format: cell-based, CHO-K1
Chain of 5-hydroxytryptamine receptor 2A (P28223 whole entry): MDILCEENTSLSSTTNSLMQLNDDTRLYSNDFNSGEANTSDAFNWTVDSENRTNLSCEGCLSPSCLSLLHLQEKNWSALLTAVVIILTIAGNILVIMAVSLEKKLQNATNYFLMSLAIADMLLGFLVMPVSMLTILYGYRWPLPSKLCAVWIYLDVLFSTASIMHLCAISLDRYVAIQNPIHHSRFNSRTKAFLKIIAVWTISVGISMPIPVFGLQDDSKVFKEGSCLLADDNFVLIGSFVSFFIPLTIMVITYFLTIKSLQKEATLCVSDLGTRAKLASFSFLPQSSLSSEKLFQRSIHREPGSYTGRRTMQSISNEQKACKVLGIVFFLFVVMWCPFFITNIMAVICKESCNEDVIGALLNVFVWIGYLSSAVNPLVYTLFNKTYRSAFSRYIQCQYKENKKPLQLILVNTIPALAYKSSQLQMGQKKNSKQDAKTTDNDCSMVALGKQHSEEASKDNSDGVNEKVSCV
Outline: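 Human recombinant 5-HT2A membranes from CHO-K1 cells were incubated with 1 nM [3H]ketanserin, with mianserin defining nonspecific binding. Incubation was 60 min at 27 °C in 50 mM Tris-HCl pH 7.4 with 4 mM CaCl2 and 0.1% ascorbic acid. Filtered on glass fibre presoaked in 0.5% PEI, washed, and counted. IC50 by nonlinear regression from 7–8 concentrations in duplicate.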

[4] = target: Sodium-dependent serotonin transporter (Homo sapiens, UniProt P31645); experiment: Displacement of [3H]imipramine from human SERT expressed in HEK293 cells; format: cell-based
Chain of Sodium-dependent serotonin transporter (P31645 whole entry): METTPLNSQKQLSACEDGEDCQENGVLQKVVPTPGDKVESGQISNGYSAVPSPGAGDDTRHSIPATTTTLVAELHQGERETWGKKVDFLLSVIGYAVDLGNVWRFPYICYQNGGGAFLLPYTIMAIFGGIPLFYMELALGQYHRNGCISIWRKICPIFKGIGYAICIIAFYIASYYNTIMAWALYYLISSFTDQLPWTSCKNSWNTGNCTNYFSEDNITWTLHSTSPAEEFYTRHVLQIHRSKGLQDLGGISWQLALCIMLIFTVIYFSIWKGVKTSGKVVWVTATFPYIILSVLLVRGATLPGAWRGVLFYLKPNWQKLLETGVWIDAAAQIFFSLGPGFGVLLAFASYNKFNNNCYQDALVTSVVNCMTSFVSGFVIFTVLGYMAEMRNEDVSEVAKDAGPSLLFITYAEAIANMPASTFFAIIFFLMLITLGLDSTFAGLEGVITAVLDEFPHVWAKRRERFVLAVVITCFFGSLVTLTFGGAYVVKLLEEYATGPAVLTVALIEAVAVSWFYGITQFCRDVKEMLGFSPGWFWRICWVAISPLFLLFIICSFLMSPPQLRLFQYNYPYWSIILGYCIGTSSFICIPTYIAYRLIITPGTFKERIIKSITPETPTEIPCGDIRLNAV
Outline: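 Membranes from 293 cells expressing SERT were incubated with 2 nM [3H]imipramine in 50 mM Tris-HCl pH 7.4 with 120 mM NaCl and 5 mM KCl for 30 min at 27 °C. Filtered through glass fibre presoaked in 0.5% PEI, then washed with ice-cold 50 mM Tris-HCl pH 7.4 containing 0.9% NaCl.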

Mus musculus = experiment: Locomotor activity in mouse assessed as distance traveled by animal in horizontal locomotion at 25 mg/kg, po after 60 mins measured for 30 mins by spontaneous locomotor activity; format: functional
Outline: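 Mice were dosed orally at 25 mg/kg and acclimated to the chamber for 10 min. Horizontal distance travelled (cm) was then recorded over 30 min by automated video tracking. Testing ran between 09:00 and 17:00 h. Mean ± SEM of 6–7 mice.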

Chain of Voltage-gated inwardly rectifying potassium channel KCNH2 (Q12809 whole entry): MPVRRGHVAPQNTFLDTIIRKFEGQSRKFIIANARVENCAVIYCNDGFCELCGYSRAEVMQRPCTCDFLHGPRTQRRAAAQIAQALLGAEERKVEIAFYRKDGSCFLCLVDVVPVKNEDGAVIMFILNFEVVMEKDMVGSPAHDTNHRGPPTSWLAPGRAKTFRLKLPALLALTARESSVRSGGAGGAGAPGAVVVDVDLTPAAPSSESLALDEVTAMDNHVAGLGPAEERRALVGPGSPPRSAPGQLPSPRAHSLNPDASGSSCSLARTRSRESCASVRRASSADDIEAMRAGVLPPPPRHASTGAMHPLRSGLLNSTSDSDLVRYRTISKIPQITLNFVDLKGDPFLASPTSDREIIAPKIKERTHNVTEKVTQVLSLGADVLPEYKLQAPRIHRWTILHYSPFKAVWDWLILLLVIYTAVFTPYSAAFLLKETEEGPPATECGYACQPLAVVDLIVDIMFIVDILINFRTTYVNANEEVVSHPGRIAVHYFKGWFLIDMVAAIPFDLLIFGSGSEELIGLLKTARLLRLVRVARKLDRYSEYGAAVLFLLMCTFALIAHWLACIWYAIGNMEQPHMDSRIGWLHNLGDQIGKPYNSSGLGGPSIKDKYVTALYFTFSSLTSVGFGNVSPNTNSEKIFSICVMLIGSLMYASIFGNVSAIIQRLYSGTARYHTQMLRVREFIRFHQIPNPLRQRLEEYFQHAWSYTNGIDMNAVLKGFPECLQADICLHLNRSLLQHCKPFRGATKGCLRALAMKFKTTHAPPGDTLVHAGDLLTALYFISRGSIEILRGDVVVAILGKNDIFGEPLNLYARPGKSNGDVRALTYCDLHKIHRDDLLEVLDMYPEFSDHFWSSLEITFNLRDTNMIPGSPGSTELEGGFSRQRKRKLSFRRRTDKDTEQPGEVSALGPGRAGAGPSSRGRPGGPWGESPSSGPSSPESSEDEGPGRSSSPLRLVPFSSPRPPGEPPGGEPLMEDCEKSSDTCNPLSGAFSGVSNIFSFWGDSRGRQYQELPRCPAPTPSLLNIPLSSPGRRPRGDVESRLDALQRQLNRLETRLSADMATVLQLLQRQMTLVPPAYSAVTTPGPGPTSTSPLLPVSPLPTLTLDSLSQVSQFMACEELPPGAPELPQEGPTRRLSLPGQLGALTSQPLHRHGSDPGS

**Q.** For `Cc1[nH]c(-c2ccccc2)cc1C(=O)NCCCN1CCN(c2cccc(Cl)c2Cl)CC1`, which IC50 [1] is on record?
**A.** The IC50 was 100 nM.

**Q.** For `CCCn1c(-c2ccccc2)cc(C(=O)NCCCN2CCN(c3cccc(Cl)c3Cl)CC2)c1C`, which IC50 [1] is on record?
**A.** The IC50 was 540 nM.

**Q.** `Cc1c(C(=O)NCCCN2CCN(c3cccc(Cl)c3Cl)CC2)cc(-c2cccnc2)n1C` was tested. Which IC50 [2] did it give?
**A.** Its IC50 is 92 nM.

**Q.** And the IC50 [3]?
**A.** The IC50 was 209 nM.

**Q.** What about the IC50 [4] of the same compound?
**A.** Its IC50 is 7 nM.

**Q.** And the IC50 [1]?
**A.** The IC50 was 6800 nM.

**Q.** `Cc1c(Cl)cccc1N1CCN(CCNC(=O)c2cc(-c3ccccc3)n(C)c2C)CC1` was tested. Which IC50 [2] did it give?
**A.** Its IC50 is 233 nM.

**Q.** And the IC50 [4]?
**A.** The IC50 was 64 nM.

**Q.** And the Activity (Mus musculus)?
**A.** The Activity was 7100 cm.

**Q.** How did the IC50 [2] turn out when `Cc1c(Cl)cccc1N1CCN(CCNC(=O)c2cc(C(C)(C)C)n(C)c2C)CC1` was run?
**A.** Its IC50 is 210 nM.

**Q.** And the IC50 [3]?
**A.** Its IC50 is 54 nM.

**Q.** And the IC50 [4]?
**A.** Its IC50 is 315 nM.

**Q.** And the Activity (Mus musculus)?
**A.** The Activity was 6217 cm.

**Q.** `Cc1c(C(=O)NCCCN2CCN(c3ccccc3Br)CC2)cc(-c2ccccc2)n1C` was tested. Which IC50 [2] did it give?
**A.** Its IC50 is 633 nM.

**Q.** What about the IC50 [3] of the same compound?
**A.** The IC50 was 221 nM.

**Q.** What about the IC50 [4] of the same compound?
**A.** The IC50 was 225 nM.

**Q.** Which results are given for `Cc1c(C(=O)NCCCN2CCN(c3cccc4cccnc34)CC2)cc(-c2ccccc2)n1C`?
**A.** IC50 [2]: 233 nM; IC50 [3]: 352 nM; IC50 [4]: 22 nM

**Q.** For `Cc1ccc2cccc(N3CCN(CCCNC(=O)c4cc(-c5ccccc5)n(C)c4C)CC3)c2n1`, which IC50 [2] is on record?
**A.** The IC50 was 653 nM.

**Q.** What about the IC50 [3] of the same compound?
**A.** Its IC50 is 832 nM.

**Q.** And the IC50 [4]?
**A.** The IC50 was 300 nM.

**Q.** How did the IC50 [2] turn out when `CCCn1c(-c2ccccc2)cc(C(=O)NCCCN2CCN(c3ccc(Cl)c(Cl)c3)CC2)c1C` was run?
**A.** The IC50 was 324 nM.

**Q.** What about the IC50 [3] of the same compound?
**A.** The IC50 was 54 nM.

**Q.** What about the IC50 [4] of the same compound?
**A.** The IC50 was 284 nM.

**Q.** For `CCCn1c(-c2ccccc2)cc(C(=O)NCCCN2CCN(c3cccc(Br)c3)CC2)c1C`, which IC50 [2] is on record?
**A.** The IC50 was 633 nM.

**Q.** What about the IC50 [3] of the same compound?
**A.** The IC50 was 221 nM.

**Q.** And the IC50 [4]?
**A.** The IC50 was 225 nM.

**Q.** Which IC50 [2] does the source give for `CCCn1c(-c2ccccc2)cc(C(=O)NCCCN2CCN(c3cccc(OC)c3)CC2)c1C` here?
**A.** Its IC50 is 452 nM.

**Q.** And the IC50 [3]?
**A.** Its IC50 is 153 nM.

**Q.** What about the IC50 [4] of the same compound?
**A.** Its IC50 is 322 nM.

**Q.** What does the source list for `CCCn1c(-c2ccccc2)cc(C(=O)NCCCN2CCN(c3cc(F)ccc3F)CC2)c1C`?
**A.** IC50 [2]: 1010 nM; IC50 [3]: 135 nM; IC50 [4]: 854 nM

**Q.** For `CCCn1c(-c2ccccc2)cc(C(=O)NCCCN2CCN(c3cccc(C(F)(F)F)c3)CC2)c1C`, which IC50 [2] is on record?
**A.** Its IC50 is 619 nM.

**Q.** What about the IC50 [3] of the same compound?
**A.** The IC50 was 410 nM.

**Q.** And the IC50 [4]?
**A.** Its IC50 is 381 nM.

**Q.** What does the source list for `CCCn1c(-c2ccccc2)cc(C(=O)NCCCN2CCN(c3cccc4cccnc34)CC2)c1C`?
**A.** IC50 [2]: 420 nM; IC50 [3]: 210 nM; IC50 [4]: 82 nM

**Q.** Which IC50 [2] does the source give for `CCCn1c(-c2ccccc2)cc(C(=O)N(C)CCCN2CCN(c3cccc(C)c3C)CC2)c1C` here?
**A.** Its IC50 is 12 nM.

**Q.** And the IC50 [3]?
**A.** The IC50 was 17 nM.

**Q.** And the IC50 [4]?
**A.** The IC50 was 163 nM.

**Q.** What about the IC50 [1] of the same compound?
**A.** The IC50 was 700 nM.

**Q.** For `Cc1c(C(=O)N(C)CCCN2CCN(c3cccc(Cl)c3Cl)CC2)cc(-c2ccccc2)n1C`, which IC50 [2] is on record?
**A.** The IC50 was 35 nM.

**Q.** And the IC50 [1]?
**A.** Its IC50 is 500 nM.

**Q.** With `CCCn1c(-c2ccccc2)cc(C(=O)N(C)CCCN2CCN(c3cccc(Cl)c3Cl)CC2)c1C` as the compound, how does the IC50 [2] read?
**A.** Its IC50 is 21 nM.

**Q.** How did the IC50 [2] turn out when `Cc1c(C(=O)NCCN2CCN(c3cccc(Cl)c3Cl)CC2)c(C)n(C)c1-c1ccccc1` was run?
**A.** Its IC50 is 16 nM.

**Q.** What about the IC50 [3] of the same compound?
**A.** The IC50 was 33 nM.

**Q.** What about the IC50 [4] of the same compound?
**A.** The IC50 was 78 nM.

**Q.** Which results are given for `CCn1c(-c2ccc(Cl)cc2)cc(C(=O)NCCCN2CCN(c3cccc(Cl)c3Cl)CC2)c1C`?
**A.** IC50 [2]: 22 nM; IC50 [3]: 153 nM; IC50 [4]: 629 nM

**Q.** For `Cc1cccc(N2CCN(CCNC(=O)c3cc(C(C)(C)C)n(C)c3C)CC2)c1C`, which IC50 [2] is on record?
**A.** The IC50 was 2230 nM.

**Q.** What about the IC50 [3] of the same compound?
**A.** The IC50 was 36 nM.

**Q.** And the IC50 [4]?
**A.** The IC50 was 908 nM.

**Q.** And the IC50 [1]?
**A.** Its IC50 is 11800 nM.

**Q.** With `Cc1cccc(N2CCN(CCCNC(=O)c3cc(C(C)(C)C)n(C)c3C)CC2)c1C` as the compound, how does the IC50 [2] read?
**A.** Its IC50 is 1140 nM.

**Q.** What about the IC50 [3] of the same compound?
**A.** Its IC50 is 386 nM.

**Q.** And the IC50 [4]?
**A.** Its IC50 is 252 nM.

**Q.** `Cc1c(C(=O)NCCN2CCN(c3cccc(Cl)c3Cl)CC2)cc(C(C)(C)C)n1C` was tested. Which IC50 [2] did it give?
**A.** Its IC50 is 109 nM.

**Q.** And the IC50 [3]?
**A.** The IC50 was 50 nM.

**Q.** What about the IC50 [4] of the same compound?
**A.** The IC50 was 45 nM.

**Q.** `CCCn1c(-c2ccccn2)cc(C(=O)NCCCN2CCN(c3cccc(Cl)c3Cl)CC2)c1C` was tested. Which IC50 [1] did it give?
**A.** Its IC50 is 1000 nM.

**Q.** For `Cc1c(C(=O)NCCCN2CCN(c3ccncc3)CC2)cc(-c2ccccc2)n1C`, which IC50 [2] is on record?
**A.** The IC50 was 5260 nM.

**Q.** And the IC50 [3]?
**A.** Its IC50 is 4560 nM.

**Q.** And the IC50 [4]?
**A.** The IC50 was > 10000 nM.

**Q.** `Cc1[nH]c(-c2ccccn2)cc1C(=O)NCCCN1CCN(c2cccc(Cl)c2Cl)CC1` was tested. Which IC50 [2] did it give?
**A.** The IC50 was 221 nM.
